Test results from ChEMBL document CHEMBL4190389, “Synthesis and activity of di- or trisubstituted N-(phenoxyalkyl)- or N-{2-[2-(phenoxy)ethoxy]ethyl}piperazine derivatives on the central nervous system” (Bioorg Med Chem Lett, 2018).
Calls of active or inactive are those of the source. The calls are words filed in the database; no cut-off is given here.

Columns and labels:
[1] = biological target: T1, 5-hydroxytryptamine receptor 1A (Homo sapiens) (UniProt P08908); test: Antagonist activity at human 5-HT1A receptor expressed in CHO-K1 cells co-expressing Galpha16 assessed as decrease in serotonin-induced calcium mobilization preincubated for 25 mins followed by serotonin challenge measured for 30 secs by aequorin-derived luminescence assay relative to control; type: functional, cell-based
T1 sequence (whole entry): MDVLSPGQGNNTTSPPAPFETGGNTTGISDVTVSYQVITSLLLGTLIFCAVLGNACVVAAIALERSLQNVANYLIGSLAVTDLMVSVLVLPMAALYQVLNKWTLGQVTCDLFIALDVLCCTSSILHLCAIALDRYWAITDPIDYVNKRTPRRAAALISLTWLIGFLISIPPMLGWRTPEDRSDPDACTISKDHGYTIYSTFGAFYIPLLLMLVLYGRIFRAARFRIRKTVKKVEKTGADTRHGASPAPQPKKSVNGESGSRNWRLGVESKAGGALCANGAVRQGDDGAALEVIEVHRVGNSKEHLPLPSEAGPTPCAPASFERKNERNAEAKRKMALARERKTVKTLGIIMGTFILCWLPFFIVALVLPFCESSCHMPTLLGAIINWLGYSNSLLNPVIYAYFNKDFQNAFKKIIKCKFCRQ

Mus musculus [2] = test: Antiallodynic activity in STZ-induced Albino Swiss CD-1 mouse allodynia model assessed as increase in paw withdrawal latency time at 30 mg/kg, ip measured after 60 mins by Von Frey test; type: functional, organism-based
Mus musculus [3] = test: Anxiolytic-like activity in Albino Swiss CD-1 mouse assessed as increase in number of punished crossings at 10 mg/kg, ip administered for 30 mins prior to test measured for 1 min by four-plate test; type: functional, organism-based
How it was run: (§1)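 Four-plate test in mice, i.p., 30 min before test; vehicle 0.9% NaCl; doses 1.25–10 mg/kg; number of punished crossings counted; mean ± SEM, n = 8–10 mice per group; ANOVA F statistics.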

Mus musculus [4] = test: Toxicity in Albino Swiss CD-1 mouse assessed as effect on locomotory activity at 5 to 10 mg/kg, ip administered for 30 mins prior to test measured for 1 min; type: organism-based; conditions: in vivo
How it was run: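 Mice dosed i.p. 30 min before test; vehicle groups received 0.9% NaCl. Spontaneous locomotion scored as number of crossings during a 1-min session. Each dose compared with its own vehicle group by Student t-test; mean ± SEM, n = 8–10 mice per group.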

[5] = biological target: 5-hydroxytryptamine receptor 7 (Homo sapiens, UniProt P34969); test: biochemical; type: cell-based, CHO
Sequence of 5-hydroxytryptamine receptor 7 (P34969 whole entry): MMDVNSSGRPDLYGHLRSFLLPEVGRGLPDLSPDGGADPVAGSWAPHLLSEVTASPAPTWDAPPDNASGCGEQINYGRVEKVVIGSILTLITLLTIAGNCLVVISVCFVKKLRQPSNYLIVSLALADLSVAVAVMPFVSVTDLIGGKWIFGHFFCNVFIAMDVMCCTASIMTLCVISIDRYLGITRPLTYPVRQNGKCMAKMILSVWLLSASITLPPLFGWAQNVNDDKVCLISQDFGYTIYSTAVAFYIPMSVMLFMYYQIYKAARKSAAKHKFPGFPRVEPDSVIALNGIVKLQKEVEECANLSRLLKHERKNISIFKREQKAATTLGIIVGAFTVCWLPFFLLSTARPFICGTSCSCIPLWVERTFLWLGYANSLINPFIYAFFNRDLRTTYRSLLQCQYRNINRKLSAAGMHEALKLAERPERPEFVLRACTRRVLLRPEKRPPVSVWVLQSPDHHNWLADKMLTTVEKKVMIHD

[6] = biological target: T2, 5-hydroxytryptamine receptor 1A (Homo sapiens, UniProt P08908); test: Displacement of [3H]8-OH-DPAT from recombinant human 5-HT1A receptor expressed in HEK293 cell membranes after 60 mins by liquid scintillation counting method
T2 sequence (P08908 whole entry): T1 sequence (whole entry)

[7] = biological target: T3, 5-hydroxytryptamine receptor 2A (Homo sapiens, UniProt P28223); test: biochemical; type: cell-based, HEK293
T3 sequence (P28223 whole entry): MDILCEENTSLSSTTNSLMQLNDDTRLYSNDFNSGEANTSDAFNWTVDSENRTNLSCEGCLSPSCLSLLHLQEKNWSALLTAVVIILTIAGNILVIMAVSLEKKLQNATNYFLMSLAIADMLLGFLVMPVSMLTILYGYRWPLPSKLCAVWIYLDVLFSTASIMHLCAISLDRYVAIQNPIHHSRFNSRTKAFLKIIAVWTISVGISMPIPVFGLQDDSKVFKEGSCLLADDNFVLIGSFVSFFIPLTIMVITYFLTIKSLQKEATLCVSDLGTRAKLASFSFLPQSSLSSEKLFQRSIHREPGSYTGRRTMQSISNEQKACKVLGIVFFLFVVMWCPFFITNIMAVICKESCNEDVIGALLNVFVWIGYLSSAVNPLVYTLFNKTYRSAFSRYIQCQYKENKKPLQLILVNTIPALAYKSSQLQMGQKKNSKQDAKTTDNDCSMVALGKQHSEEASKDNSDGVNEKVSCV

Mus musculus [8] = test: Antiallodynic activity in oxaliplatin-induced Albino Swiss CD-1 mouse allodynia model assessed as effect on hind paw licking at 30 mg/kg, ip measured after 60 mins by cold plate test; type: functional, organism-based
[9] = biological target: 5-hydroxytryptamine receptor 6 (Homo sapiens, UniProt P50406); test: Displacement of [3H]LSD from recombinant human 5-HT6 receptor expressed in CHO cells cell membranes after 60 mins by liquid scintillation counting method
Sequence of 5-hydroxytryptamine receptor 6 (P50406 whole entry): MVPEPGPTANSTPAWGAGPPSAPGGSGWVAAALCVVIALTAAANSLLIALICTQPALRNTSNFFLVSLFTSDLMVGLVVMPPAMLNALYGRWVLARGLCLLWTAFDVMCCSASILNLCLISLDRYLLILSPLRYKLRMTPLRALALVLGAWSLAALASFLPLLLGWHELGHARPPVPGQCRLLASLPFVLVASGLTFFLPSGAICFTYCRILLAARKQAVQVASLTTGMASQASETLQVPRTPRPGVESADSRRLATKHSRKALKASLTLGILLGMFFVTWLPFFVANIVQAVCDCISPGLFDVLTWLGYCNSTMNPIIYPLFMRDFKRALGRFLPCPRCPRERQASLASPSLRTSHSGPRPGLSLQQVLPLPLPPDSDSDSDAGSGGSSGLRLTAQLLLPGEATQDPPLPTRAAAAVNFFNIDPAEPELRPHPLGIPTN

Mus musculus [10] = test: Antinociceptive activity in STZ-induced Albino Swiss CD-1 mouse model of thermal-induced nociception assessed as increase in latency to respond with hind paw lick or jumping at 30 mg/kg, ip measured after 60 mins by hot plate test; type: functional, organism-based
D(2) dopamine receptor [11] = biological target: T4, D(2) dopamine receptor (Homo sapiens, UniProt P14416); test: Displacement of [3H]methylspiperonee from recombinant human D2 receptor expressed in HEK293 cells cell membranes after 60 mins by liquid scintillation counting method
T4 sequence (P14416 whole entry): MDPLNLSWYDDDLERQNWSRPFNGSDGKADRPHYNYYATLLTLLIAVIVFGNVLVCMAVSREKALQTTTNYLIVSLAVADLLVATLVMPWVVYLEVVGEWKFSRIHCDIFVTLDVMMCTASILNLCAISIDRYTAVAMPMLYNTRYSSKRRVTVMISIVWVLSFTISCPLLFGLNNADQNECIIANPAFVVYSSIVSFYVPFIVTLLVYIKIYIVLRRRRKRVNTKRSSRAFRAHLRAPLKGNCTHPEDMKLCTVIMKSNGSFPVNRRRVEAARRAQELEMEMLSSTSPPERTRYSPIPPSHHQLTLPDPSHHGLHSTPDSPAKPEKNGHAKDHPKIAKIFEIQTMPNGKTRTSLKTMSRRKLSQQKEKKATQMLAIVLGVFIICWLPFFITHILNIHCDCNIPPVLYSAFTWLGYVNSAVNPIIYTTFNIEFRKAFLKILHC

Mus musculus [12] = test: Neurotoxicity in Albino Swiss CD-1 mouse assessed as motor impairment at 15 mg/kg, ip treated 30 mins prior to test by rotarod test; type: toxicity, organism-based; conditions: in vivo, 0.5 h
Mus musculus [13] = test: Antiallodynic activity in oxaliplatin-induced Albino Swiss CD-1 mouse allodynia model assessed as effect on shaking at 30 mg/kg, ip measured after 60 mins by cold plate test; type: functional, organism-based
Mus musculus [14] = test: Antidepressant-like activity in Albino Swiss CD-1 mouse assessed as immobility time at 20 mg/kg, ip administered 30 mins prior to test measured for last 4 mins of 6 mins observation by forced swim test (reference value: 153.9 to 201.9 secs); type: functional
Mus musculus [15] = test: Antiallodynic activity in oxaliplatin-induced Albino Swiss CD-1 mouse allodynia model assessed as effect on jumping at 30 mg/kg, ip measured after 60 mins by cold plate test; type: functional, organism-based
[16] = biological target: T2, 5-hydroxytryptamine receptor 1A; test: (§2) Antagonist activity at human 5-HT1A receptor expressed in CHO-K1 cells co-expressing Galpha16 assessed as decrease in serotonin calcium mobilization preincubated for 25 mins followed by serotonin challenge measured for 30 secs by aequorin-derived luminescence assay; type: functional, cell-based
[17] = biological target: T1, 5-hydroxytryptamine receptor 1A (Homo sapiens); test: as §2; type: functional, cell-based
[18] = biological target: T1, 5-hydroxytryptamine receptor 1A (Homo sapiens); test: Agonist activity at human 5-HT1A receptor expressed in CHO-K1 cells co-expressing Galpha16 assessed as increase in calcium mobilization measured for 30 secs by aequorin-derived luminescence assay relative to serotonin; type: functional, cell-based
Mus musculus [19] = test: Antiallodynic activity in oxaliplatin-induced Albino Swiss CD-1 mouse allodynia model assessed as effect on decrease in abnormal movement at 30 mg/kg, ip measured after 60 mins by cold plate test; type: functional, organism-based
Mus musculus [20] = test: Antidepressant-like activity in Albino Swiss CD-1 mouse assessed as immobility time at 10 mg/kg, ip administered 30 mins prior to test measured for last 4 mins of 6 mins observation by forced swim test (reference value: 153.9 to 201.9 secs); type: functional
Mus musculus [21] = test: Anticonvulsant activity in Albino Swiss CD-1 mouse assessed as protection against 50 Hz current-induced seizure at 100 mg/kg, ip; type: functional, organism-based
[22] = biological target: T5, Alpha-1A adrenergic receptor (Homo sapiens, UniProt P35348); test: Displacement of [3H]prazosin from recombinant human alpha1 adrenoceptor expressed in CHO cell membranes after 30 mins by liquid scintillation counting method
T5 sequence (P35348 whole entry): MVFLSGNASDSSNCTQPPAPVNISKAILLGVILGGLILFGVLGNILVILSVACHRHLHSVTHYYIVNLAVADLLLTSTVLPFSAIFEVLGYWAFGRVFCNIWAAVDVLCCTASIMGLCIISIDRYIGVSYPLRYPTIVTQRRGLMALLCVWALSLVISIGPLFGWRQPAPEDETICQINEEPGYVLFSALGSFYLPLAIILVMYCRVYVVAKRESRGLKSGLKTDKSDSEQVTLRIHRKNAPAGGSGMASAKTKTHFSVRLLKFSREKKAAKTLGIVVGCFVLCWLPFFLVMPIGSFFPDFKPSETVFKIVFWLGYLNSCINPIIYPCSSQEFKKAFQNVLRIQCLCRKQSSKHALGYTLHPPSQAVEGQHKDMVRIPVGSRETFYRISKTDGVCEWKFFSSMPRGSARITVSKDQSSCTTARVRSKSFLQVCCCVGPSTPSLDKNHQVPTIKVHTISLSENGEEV

[23] = Protection index, ratio of TD50 for motor impairment in ip dosed Swiss albino CD-1 mouse to ED50 for protection against 50 Hz current-induced seizures in ip dosed Swiss albino CD-1 mouse; type: toxicity, organism-based, Swiss CD-1; conditions: in vivo, read-out: Ratio TD50/ED50
Mus musculus [24] = test: Antidepressant-like activity in Albino Swiss CD-1 mouse assessed as immobility time at 5 mg/kg, ip administered 30 mins prior to test measured for last 4 mins of 6 mins observation by forced swim test (reference value: 153.9 to 201.9 secs); type: functional
Mus musculus [25] = test: Anticonvulsant activity in ip dosed Albino Swiss CD-1 mouse assessed as dose required to protect against 50 Hz current-induced seizure; type: functional; conditions: Swiss CD-1, ip
Mus musculus [26] = test: Toxicity in Albino Swiss CD-1 mouse assessed as death at 15 to 100 mg/kg, ip; type: organism-based; conditions: in vivo
How it was run: (§3)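 Deaths counted in mice during maximal electroshock (MES) seizure testing after i.p. dosing, 6 mice per dose (3 or 1 at some top doses); recorded as number dead/number tested alongside protection and rotarod motor impairment (10 rpm); untreated control group included.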

[27] = Neurotoxicity in ip dosed Albino Swiss CD-1 mouse assessed as minimum dose required to induce motor impairment treated 30 mins prior to test by rotarod test; type: toxicity, organism-based; conditions: in vivo
Mus musculus [28] = test: Toxicity in Albino Swiss CD-1 mouse assessed as death at 100 mg/kg, ip; type: organism-based; conditions: in vivo; how it was run: as §3
D(2) dopamine receptor [29] = biological target: T4, D(2) dopamine receptor; test: Displacement of [3H]methylspiperonee from recombinant human D2 receptor expressed in HEK293 cell membranes at 10^-5 M after 60 mins by liquid scintillation counting method
Mus musculus [30] = test: Anticonvulsant activity in Albino Swiss CD-1 mouse assessed as protection against 50 Hz current-induced seizure at 30 mg/kg, ip; type: functional, organism-based
Mus musculus [31] = test: Toxicity in Albino Swiss CD-1 mouse assessed as death at 15 to 30 mg/kg, ip; type: organism-based; conditions: in vivo; how it was run: as §3
Mus musculus [32] = test: Neurotoxicity in Albino Swiss CD-1 mouse assessed as motor impairment at 30 mg/kg, ip treated 30 mins prior to test by rotarod test; type: toxicity, organism-based; conditions: in vivo, 0.5 h
Mus musculus [33] = test: Anticonvulsant activity in Albino Swiss CD-1 mouse assessed as protection against 50 Hz current-induced seizure at 45 mg/kg, ip; type: functional, organism-based
Mus musculus [34] = test: Anxiolytic-like activity in Albino Swiss CD-1 mouse assessed as increase in number of punished crossings at 5 to 10 mg/kg, ip administered for 30 mins prior to test measured for 1 min by four-plate test; type: functional, organism-based; how it was run: as §1
[35] = biological target: T3, 5-hydroxytryptamine receptor 2A; test: Antagonist activity at human 5-HT2A receptor expressed in CHO-K1 cells co-expressing Galpha16 assessed as decrease in serotonin calcium mobilization preincubated for 30 mins followed by serotonin challenge measured for 30 secs by aequorin-derived luminescence assay; type: functional, cell-based
Mus musculus [36] = test: Toxicity in Albino Swiss CD-1 mouse assessed as death at 30 to 100 mg/kg, ip; type: organism-based; conditions: in vivo; how it was run: as §3
Mus musculus [37] = test: Neurotoxicity in Albino Swiss CD-1 mouse assessed as motor impairment at 100 mg/kg, ip treated 30 mins prior to test by rotarod test; type: toxicity, organism-based; conditions: in vivo, 0.5 h
[38] = biological target: T1, 5-hydroxytryptamine receptor 1A (Homo sapiens); test: Displacement of [3H]8-OH-DPAT from recombinant human 5-HT1A receptor expressed in HEK293 cell membranes at 10^-5 M after 60 mins by liquid scintillation counting method

SMILES	Emax [1]	Activity (Mus musculus [4])	Ki [5]	Ki [6]	Ki [7]	Ki [9]	Ki (D(2) dopamine receptor [11])	Time (Mus musculus [14])	IC50 [16]	Kb [17]	Emax [18]	Time (Mus musculus [20])	Activity (Mus musculus [21])	Ki [22]	selectivity ratio [23]	Time (Mus musculus [24])	ED50 (Mus musculus [25])	TD50 at 0.5 h [27]	other results
COc1ccc(N2CCN(CCCOc3c(C)cc(C)cc3C)CC2)cc1.Cl.Cl	8%	Non-Toxic	3030 nM	146 nM	772 nM	> 5000 nM	4960 nM	183.9 s	595 nM	146 nM	1%	202 s	Active	2120 nM	2.89	179.9 s	23.5 mg/kg	67.9 mg/kg	Activity (Mus musculus [2]): Active; Activity (Mus musculus [3]): Active; Activity (Mus musculus [8]): inactive; Activity (Mus musculus [10]): inactive; Activity (Mus musculus [12]): Non-Toxic; Activity (Mus musculus [13]): inactive; Activity (Mus musculus [15]): inactive; Activity (Mus musculus [19]): inactive; Activity (Mus musculus [26]): Non-Toxic
Cc1cc(C)c(OCCOCCN2CCN(CCc3ccccc3)CC2)c(C)c1.Cl.Cl	45%	Non-Toxic	1050 nM	552 nM	2810 nM	2150 nM		178.4 s	1180 nM	291 nM	10%	173.8 s		772 nM	2.96	170.5 s	18 mg/kg	53.3 mg/kg	Activity (Mus musculus [28]): Toxic; inhibition (D(2) dopamine receptor [29]): inactive; Activity (Mus musculus [30]): Active; Activity (Mus musculus [31]): Non-Toxic; Activity (Mus musculus [32]): Non-Toxic
Cc1cccc(OCCOCCN2CCN(CCc3ccccc3)CC2)c1C.Cl.Cl		Non-Toxic	388 nM		220 nM	200 nM	1210 nM	162.1 s				161.1 s	Active	36 nM	1.6	157.6 s	22.2 mg/kg	35.5 mg/kg	Activity (Mus musculus [33]): Active; Activity (Mus musculus [34]): inactive; IC50 [35]: 6970 nM; Activity (Mus musculus [36]): Non-Toxic; Activity (Mus musculus [37]): Toxic; inhibition [38]: inactive
